Tested on: Plasmodium yoelii
Assay: NOVARTIS: Antimalarial liver stage activity measured as reduction in Plasmodium yoelii schizont area in HepG2-A16-CD81 cells by immuno-fluorescence, and median schizont size at 10uM compound concentration
Assay type: functional, organism-based
Details: for IC50: Plasmodium yoelii, HepG2-A16-CD81
Method in brief: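 Host and parasite nuclei stained with Hoechst 33342, parasites with αPyHSP70 antibody; 25 images per well by high-content imaging; median parasite (schizont) area measured by automated image analysis, ~50 schizonts per experiment, two or more independent experiments.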

Clc1ncnc2ncn(Cc3ccccc3)c12
Schizont size: 220.34 um
IC50: > 10 µM

c1ccc2cc3c(N4CCN(CCN5CCN(c6ccnc7cc8ccccc8cc67)CC5)CC4)ccnc3cc2c1
Schizont size: 135.69 um
IC50: 2.91 µM

O=[N+]([O-])c1ccc(N2CCCN(C(=S)Nc3ccc(F)cc3Br)CC2)nc1
Schizont size: 120.24 um
IC50: 4.62 µM

CCOC(=O)c1c(CSc2ccccc2)oc2cc(CN(C)C)c(O)c(Cl)c12
Schizont size: 188.08 um
IC50: 7.2 µM

COc1ccc(-c2c(C(F)(F)F)nn(C)c2NC(=O)Nc2ccc(F)cc2F)cc1
Schizont size: 103.33 um
IC50: 3.45 µM

COc1ccc(C(c2ccc(N(C)C)cc2)c2ccc(N(C)C)cc2)cc1
Schizont size: 172.95 um
IC50: > 10 µM

CCc1ccccc1N=C1c2c(cccc2[N+](=O)[O-])C(=O)C1C(C)=O (stereo not given)
Schizont size: 83.4 um
IC50: 2.03 µM

CCOC(=O)c1c(NC(C)=O)sc2c1CCN(C(C)C)C2
Schizont size: 93.21 um
IC50: 3.01 µM

O=C(c1cccc(Cl)c1)N1CCN(c2ccc([N+](=O)[O-])c(NC3CC3)c2)CC1
Schizont size: 102.71 um
IC50: 3.2 µM

CCc1ccccc1NC(C)=O
Schizont size: 188.81 um
IC50: > 10 µM

O=C(O)Cn1cnc2nc3n(c2c1=O)CCC3
Schizont size: 183.18 um
IC50: > 0.77 µM

CCOC(=O)C1=C(c2ccccc2)N=c2sc(=Cc3cc(C)n(-c4ccc(F)cc4)c3C)c(=O)n2C1c1cccc(OC)c1OC (stereo not given)
Schizont size: 106.25 um
IC50: 2.45 µM

OC(CNC1CCCCC1)Cn1c2ccccc2c2ccccc21 (stereo not given)
Schizont size: 143.41 um
IC50: 3.92 µM

CCOC(=O)C1(CC)CC(C)(C(=O)C[n+]2cccc(Br)c2)OC1=O.[Br-] (stereo not given)
Schizont size: 178.59 um
IC50: > 10 µM

CCc1c(C#N)c(N)nc(SCC(=O)c2ccc(C)cc2)c1C#N
Schizont size: 189.13 um
IC50: > 10 µM

CCN(c1ccccc1)S(=O)(=O)c1ccc(F)c(C(=O)Nc2c(C)cccc2C)c1
Schizont size: 234.32 um
IC50: > 10 µM

O=C(c1cccc([N+](=O)[O-])c1)c1ccc(Cl)c(Cl)c1
Schizont size: 108.65 um
IC50: 3.81 µM

CCCCOc1ccc(C2C3CCCC=C3C(C#N)=C(N)C2(C#N)C#N)cc1 (stereo not given)
Schizont size: 213.66 um
IC50: > 10 µM

COC(=O)C1=CNC=C(C(=O)OC)C1c1cc(OC)c(OC)c(OC)c1
Schizont size: 216.47 um
IC50: > 10 µM

COc1ccc(C2CC(=O)C3=C(C2)NC(C)=C(C(=O)OC(C)C)C3c2cccc(C)c2)cc1OC (stereo not given)
Schizont size: 90.91 um
IC50: 1.84 µM

CC1CC(N(C(=O)c2ccc(Cl)cc2Cl)c2ccccc2)c2ccccc2N1C(=O)c1ccc(Cl)cc1 (stereo not given)
Schizont size: 110.64 um
IC50: 3.64 µM

Cc1cccc(C)c1N(CC(=O)NCc1ccco1)S(C)(=O)=O
Schizont size: 194.24 um
IC50: > 10 µM

CC(=O)N(C)C1=C(N2CCCC2)C(=O)c2ccccc2C1=O
Schizont size: 123.79 um
IC50: 4.95 µM

Cc1nc2ccccc2c(=O)n1-c1ccc([N+](=O)[O-])cc1
Schizont size: 246.01 um
IC50: > 10 µM

O=C(O)c1c[nH]c2cc(N3CCCCCC3)c(F)cc2c1=O
Schizont size: 224.51 um
IC50: > 10 µM

Cc1ccc(OCC(=O)Nc2cccc(-c3nc4ncccc4o3)c2)cc1C
Schizont size: 160.01 um
IC50: > 10 µM

CCOc1ccc2[nH]c(=O)c(CN(CCN(CC)CC)C(=S)NCCCN(CC)CC)cc2c1
Schizont size: 120.76 um
IC50: 2.17 µM

N#CCSc1nc2ccccc2c2nc(CCc3c[nH]c4ccccc34)nn12
Schizont size: 221.17 um
IC50: > 10 µM

Cc1ccc(S(=O)(=O)Nc2nc3n(n2)C(c2ccccc2)C=C(c2ccccc2)N3)cc1 (stereo not given)
Schizont size: 198.42 um
IC50: > 10 µM

O=C(C1CC1)N1CCc2cc(Br)cc(S(=O)(=O)N3CCCC3)c21
Schizont size: 164.5 um
IC50: > 10 µM

Cc1c(C#N)c2ccccc2n1CC(=O)Nc1ccc(Br)cc1
Schizont size: 158.02 um
IC50: > 10 µM

CCCCn1c(NN=C2C(=O)Nc3ccccc32)nc2c1c(=O)[nH]c(=O)n2C
Schizont size: 172.53 um
IC50: > 10 µM

Cn1cnnc1SCC(=O)Nc1ccccc1C(F)(F)F
Schizont size: 204.16 um
IC50: > 10 µM

O=C1Nc2ccccc2C12Nc1ccccc1-c1nc3ccccc3n12 (stereo not given)
Schizont size: 165.43 um
IC50: > 10 µM

COc1ccc(NC(=O)COc2ccccc2C(C)C)c(OC)c1
Schizont size: 202.59 um
IC50: > 10 µM

Fc1ccc(Nc2nc(NCc3ccccc3)c3ccccc3n2)cc1
Schizont size: 154.58 um
IC50: 3.79 µM

CCc1noc(C)c1C(=O)NCCN1Cc2ccccc2OC(c2ccsc2)C1 (stereo not given)
Schizont size: 227.75 um
IC50: > 10 µM

COc1ccc(C2CC(=O)C3=C(C2)NC(C)=C(C(=O)OC2CCCC2)C3c2ccc([N+](=O)[O-])cc2)cc1OC (stereo not given)
Schizont size: 103.85 um
IC50: 3.92 µM

CC(C)(C)c1ccc(Oc2ccc(N3C(=O)C4CC=CCC4C3=O)cc2)cc1 (stereo not given)
Schizont size: 180.99 um
IC50: > 10 µM

O=C(Nc1ccc(-c2nc3cc(NC(=O)c4cccc([N+](=O)[O-])c4)ccc3[nH]2)cc1)c1cccc([N+](=O)[O-])c1
Schizont size: 101.45 um
IC50: > 0.94 µM

COc1ccccc1Cc1nc2ccccc2nc1SCC(=O)Nc1cccc(C(F)(F)F)c1
Schizont size: 187.88 um
IC50: > 10 µM

CCCC1(CCC)NC(=S)N(c2ccc(C)c(C)c2)N1
Schizont size: 233.59 um
IC50: > 10 µM

O=[N+]([O-])c1cc(C(F)(F)F)ccc1N1CCCN(C(=S)Nc2ccccc2)CC1
Schizont size: 93.73 um
IC50: 2.23 µM

CCN1CCN(c2cc(C)c3cc(NC(=O)c4cc(OC)cc(OC)c4)ccc3n2)CC1
Schizont size: 113.77 um
IC50: 3.74 µM

Nc1nonc1-n1nnc(C(=O)NN=Cc2ccc(F)c(Br)c2)c1-c1ccc([N+](=O)[O-])cc1
Schizont size: 246.12 um
IC50: > 10 µM

COc1ccc(C2CC3=NC(C)=C(C(=O)OC(C)C)C(c4ccccc4OC)C3=C(O)C2)cc1OC (stereo not given)
Schizont size: 182.03 um
IC50: > 10 µM

CCOC(=O)c1c(CNC)n(C)c2cc(Br)c(O)cc12.O=CO.O=CO
Schizont size: 175.56 um
IC50: > 10 µM

COc1ccc2c(C)nc(Nc3nc(C)cc(-c4ccccc4)n3)nc2c1
Schizont size: 170.24 um
IC50: 6.66 µM

CCCCOc1ccc(N(C(C)=O)C2=C(N3CCOCC3)C(=O)c3ccccc3C2=O)cc1
Schizont size: 74.84 um
IC50: 1.79 µM

CSc1nnc(-c2cccc([N+](=O)[O-])c2)n1Cc1ccccc1
Schizont size: 97.38 um
IC50: 2.51 µM

CC(C)NCC(O)Cn1c2ccc(Cl)cc2c2cc(Cl)ccc21 (stereo not given)
Schizont size: 88.41 um
IC50: 2.97 µM

COC(=O)c1cc(NC(=S)NC(=O)c2c(OC)cccc2OC)cc(C(=O)OC)c1
Schizont size: 216.06 um
IC50: > 10 µM

Cc1ccc(-c2cc(C(=O)OCC(=O)c3cccc([N+](=O)[O-])c3)c3cc(C)ccc3n2)cc1
Schizont size: 180.05 um
IC50: > 10 µM

CCN(CC)c1ccc(N=Cc2ccc(Sc3nc4ccccc4s3)o2)cc1
Schizont size: 152.6 um
IC50: > 10 µM

[Cl-].c1ccc(Cc2cc[n+](Cc3ccccc3)cc2)cc1
Schizont size: 127.34 um
IC50: 4.52 µM

CCc1cc2c(cc1-c1csc(NC(=N)N)n1)C(C)(C)CCC2(C)C
Schizont size: 92.27 um
IC50: 2.9 µM

Cc1c(Cl)cccc1N1C(=O)C2C3c4ccccc4C(c4ccccc43)C2C1=O (stereo not given)
Schizont size: 158.75 um
IC50: > 10 µM

O=C(Cc1cccs1)N1CCN(c2ccccn2)CC1
Schizont size: 189.55 um
IC50: > 10 µM

CCOc1ccc(NC(=O)C(C)Sc2nc3ccccc3[nH]2)cc1 (stereo not given)
Schizont size: 194.87 um
IC50: > 10 µM

CCSc1ccc2ccccc2[n+]1CC.[I-]
Schizont size: 209.06 um
IC50: > 10 µM

N#Cc1c2c(c(N3CCN(Cc4ccccc4)CC3)n3c1nc1ccccc13)CCC2
Schizont size: 241.42 um
IC50: > 10 µM

Cl.Nc1ccc(N2CCCCCC2)cc1
Schizont size: 77.66 um
IC50: 1.95 µM

CC(=O)Nc1ccc(-c2nc(-c3ccc(Oc4ccc(-c5[nH]c(-c6ccc(NC(C)=O)cc6)nc5-c5ccccc5)cc4)cc3)c(-c3ccccc3)[nH]2)cc1
Schizont size: 112.31 um
IC50: > 3.73 µM

Cc1ncc(CCCCN(C)C)c2c1[nH]c1ccccc12
Schizont size: 132.56 um
IC50: 2.77 µM

O=C1CC(c2ccccc2)CC2=C1C(c1ccccc1[N+](=O)[O-])Nc1ccccc1N2 (stereo not given)
Schizont size: 201.65 um
IC50: > 10 µM

O=C(c1cc2nc(-c3ccccc3)cc(C(F)(F)F)n2n1)N1CCN(Cc2ccccc2)CC1
Schizont size: 148.94 um
IC50: > 10 µM

Fc1ccc(-c2cn3c([n+]2-c2ccccc2)SCC3)cc1.[Br-]
Schizont size: 131.2 um
IC50: > 4.3 µM

Cc1cccc(C(=O)NCc2nnc(S)n2-c2cccc(C(F)(F)F)c2)c1
Schizont size: 210.73 um
IC50: > 10 µM

N#Cc1c2c(c(N3CCN(c4ccccn4)CC3)n3c1nc1ccccc13)CCC2
Schizont size: 174.41 um
IC50: > 10 µM

CC(=O)Nc1nc(C)c(-c2csc(Nc3ccc(C)cc3)n2)s1
Schizont size: 104.48 um
IC50: 1.89 µM

CCOc1ccc(N(C(=O)C2COc3ccccc3O2)C(C(=O)NC2CCCCC2)c2cn(C)nc2C)cc1 (stereo not given)
Schizont size: 191.42 um
IC50: > 10 µM

CCOC(=O)c1ccc(OCC2c3cc(OC)c(OC)cc3CCN2C(=O)c2ccc([N+](=O)[O-])cc2)cc1 (stereo not given)
Schizont size: 226.39 um
IC50: > 10 µM

N#CC1=C(N)Oc2c3c(c4ccccc4c2C1c1ccc(F)cc1)C(c1ccc(F)cc1)C(C#N)=C(N)O3 (stereo not given)
Schizont size: 105.63 um
IC50: 3.93 µM

CCCCSCC(O)CN1CCCCC1 (stereo not given)
Schizont size: 191.22 um
IC50: > 10 µM

Cc1ccc(NC(=O)C2C3C=CC4(O3)C2C(=O)N(CCCN2CCOCC2)C4C(=O)NC2CCCC(C)C2C)cc1Cl.Cl (stereo not given)
Schizont size: 196.54 um
IC50: > 10 µM

Reference: ChEMBL document CHEMBL1789904, “Imaging of Plasmodium liver stages to drive next-generation antimalarial drug discovery” (Science, 2011)
